From article PMC3838201 (Circulation, 2013)
Read-outs that look alike come from different tables or passages of the source. Each block holds one compound with its values, some of them ahead of it.

Key:
[1] = molecular target: recombinant human DDAH1 (rhDDAH1) (Homo sapiens, UniProt O94760); assay: Colorimetric microplate DDAH activity assay; type: biochemical
[2] = tested on: human microvascular endothelial cells; assay: Intracellular ADMA in human endothelial cells; type: cell-based; details: 20 μM, 24 hours
In short: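 HMEC-1 microvascular endothelial cells in serum-free DMEM got test compound (20 μM final), a known DDAH1 inhibitor as control, or DMSO vehicle for 3 h. Medium was then switched to DMEM with 10% FBS, 4mM HEPES and penicillin/streptomycin (pH 7.6), 37°C/5% CO2, until 24 h. Cells were washed and lysed; protein measured by Coomassie; intracellular ADMA by ELISA. Duplicate experiments; unpaired t-test versus vehicle.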

rhDDAH1 [3] = molecular target: T1, rhDDAH1 (Homo sapiens, UniProt O94760); assay: Reversibility study by inhibitor dilution; type: biochemical; details: DDAH 30 μM pre-incubated with inhibitor, serially diluted
In short: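 DDAH (30 μM, 100-fold above the enzymatic assay concentration) was pre-incubated with test compound at three concentrations, then diluted. Recovery of enzymatic activity was read by fluorometric DDAH assay, with a known DDAH1 inhibitor as control.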

[4] = tested on: human saphenous vein segments; assay: NOx release from human saphenous vein segments; details: 24 hours; in the presence or absence of A23187 (0.5 μM); omeprazole 3–100 μM, L-257 100 μM
In short: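 Saphenous vein segments harvested during CABG surgery were rinsed in lactated Ringer's solution, cut into 0.5 cm pieces and held in endothelial cell medium. They were kept basal or stimulated with A23187 (0.5 μM) for 24 hours with test compound, a reference DDAH1 inhibitor or vehicle. Griess reaction measured total nitrite (NOx) in the conditioned medium. Duplicate experiments, mean ± SEM, one-way ANOVA with Bonferroni post-test versus vehicle.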

DDAH = DDAH (Homo sapiens, UniProt O94760); assay: High throughput screen for DDAH inhibitors; type: biochemical; details: primary hits of the screen of about 130,000 small molecules
In short: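 Purified recombinant human DDAH1 was used in a DDAH activity assay to screen a library of about 130,000 small molecules. Activity was monitored by colorimetric and fluorometric assays. Hits were compounds inhibiting DDAH by more than 30%. Primary hits were then validated with orthogonal colorimetric and fluorimetric activity assays.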

[5] = single oral dose of 30 mg, cited from earlier work
[6] = Serum ADMA levels in mice in vivo; design: species or system mouse; details: C57BL/6J mice; 30 mg/kg/day subcutaneous; 5-week study period
[7] = tested on: primary human microvascular endothelial cells (HMVECs); assay: Intracellular NOx in endothelial cells; type: cell-based; details: 24 hours; lysates, normalized to total protein
In short: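 Primary HMVECs were exposed to vehicle or various concentrations of test compound for 24 h, with a selective DDAH1 inhibitor as control. Total nitrite (NOx) in cell lysates was measured by Griess reaction and normalized to total protein. Values come from duplicate experiments.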

HMVECs [8] = assay: Western blot of DDAH1 and DDAH2 expression in HMVECs; type: cell-based, human; details: 3–100 μM for 24 hours
HMVECs [9] = assay: Western blot of eNOS and phospho-eNOS in HMVECs; type: cell-based, human; details: HMVEC lysate, normalized to β-actin
In short: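 Endothelial cell lysates (20 μg) from cells exposed to test compound or vehicle were analysed by Western blot for total eNOS and phospho-eNOS. VEGF (50 ng/mL) served as positive control for eNOS phosphorylation. Bands were normalized to β-actin.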

rhDDAH1 [10] = molecular target: T1, rhDDAH1; assay: Surface plasmon resonance enzyme-drug binding study; details: 12.5–100 μM; rhDDAH1 amine coupled to CM5 chip; pH 6.5
In short: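 rhDDAH1 was purified with HEPES elution (10mM HEPES in PBS) to avoid competing amines, then amine-coupled to a CM5 chip. Test compound from a DMSO stock, or DMSO vehicle, was diluted in 100mM Na2HPO4, pH 6.5. It was passed over the chip at 4 concentrations (serial dilution, 12.5–100 μM). Binding was followed in real time as sensorgram peaks, in duplicate experiments.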

mouse thoracic aorta = assay: Vascular reactivity of isolated mouse thoracic aorta ex vivo; details: aorta exposed for 24 hours
[11] = IC50, 8 point concentration range 0.78–100 μM, Mean ± SEM, triplicate

T1 sequence (O94760 whole entry): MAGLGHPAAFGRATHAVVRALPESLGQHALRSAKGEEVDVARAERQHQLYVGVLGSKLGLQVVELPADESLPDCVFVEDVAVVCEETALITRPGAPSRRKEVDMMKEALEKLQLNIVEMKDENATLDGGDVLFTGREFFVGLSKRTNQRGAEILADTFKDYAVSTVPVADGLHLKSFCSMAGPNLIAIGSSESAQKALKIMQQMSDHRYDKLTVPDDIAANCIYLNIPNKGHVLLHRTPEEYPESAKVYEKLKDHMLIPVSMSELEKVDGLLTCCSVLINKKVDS
recombinant human DDAH1 (rhDDAH1), sequence (O94760 whole entry): as above
DDAH, sequence (O94760 whole entry): as above

Compound: COc1ccc2nc([S@@+]([O-])Cc3ncc(C)c(OC)c3C)[nH]c2c1 [Esomeprazole, esomeprazole]
- IC50 [1, 11]: 52 ± 5 µM
- increase of intracellular ADMA compared to vehicle control [2]: ~ 30%

Compound: COCCNC(N)=NCCC[C@H](N)C(=O)O [L-257]
- reversibility of inhibition of DDAH enzymatic activity upon dilution (rhDDAH1 [3]): complete reversibility upon dilution
- effect on intracellular ADMA ([2]; control DDAH inhibitor): increased ADMA
- NOx released from isolated human saphenous veins [4]: significantly inhibited

Compound: COc1ccc2[nH]c([S+]([O-])Cc3ncc(C)c(OC)c3C)nc2c1 (stereo not shown) [Omeprazole, omeprazole]
- inhibition of DDAH in high throughput screen (DDAH): more than 30%
- IC50 [1, 11]: 58 ± 5 µM
- IC50 ([1]; IC50, IC50 value used to set the concentrations of the reversibility study): ~60 µM
- levels of nitrogen oxides (NOx) in cultured endothelial cells [7]: dose-dependently reduced
- reversibility of inhibition of DDAH enzymatic activity upon dilution (rhDDAH1 [3]): rapid and almost complete reversibility
- protein expression of DDAH1 and DDAH2 (HMVECs [8]): neither regulated the expression of DDAH1 nor that of DDAH2
- expression of total eNOS and active eNOS (phospho-eNOS) (HMVECs [9]): downregulated
- binding to DDAH (SPR sensorgram) (rhDDAH1 [10]): direct interaction between the PPI and DDAH
- NOx released from isolated human saphenous veins [4]: significantly inhibited
- contraction to phenylephrine (PE) (mouse thoracic aorta): enhanced the contraction to phenylephrine
- endothelium independent vasorelaxation to sodium nitroprusside (mouse thoracic aorta): did not effect
- relaxation to acetylcholine (ACh) (mouse thoracic aorta): blunted the relaxation to acetylcholine

More lines, main results first:

- inhibition of DDAH in high throughput screen (DDAH): more than 30%
Compound: Cc1c(OCC(F)(F)F)ccnc1C[S+]([O-])c1nc2ccccc2[nH]1 (stereo not shown) [Lansoprazole, lansoprazole]
- Cmax ([5]; read-out: maximum plasma concentration (Cmax)): 2 to 6 µM
- time to maximum plasma concentration [5]: ≤ 3 h
- increase of intracellular ADMA compared to vehicle control [2]: ~ 30%
- increase of serum ADMA compared to vehicle control [6]: about 20%

- inhibition of DDAH in high throughput screen (DDAH): more than 30%
Compound: COc1ccnc(C[S+]([O-])c2nc3ccc(OC(F)F)cc3[nH]2)c1OC (stereo not shown) [Pantoprazole, pantoprazole]

- inhibition of DDAH in high throughput screen (DDAH): more than 30%
- IC50 [1]: 61 ± 1.5 µM
Compound: COc1ccc2[nH]c([S+]([O-])Cc3ncc(C)c(OC)c3C)nc2n1 (stereo not shown) [Tenatoprazole, tenatoprazole]
